Source: ChEMBL document CHEMBL4715831, “Design and synthesis of 2-((1H-indol-3-yl)thio)-N-phenyl-acetamides as novel dual inhibitors of respiratory syncytial virus and influenza virus A” (Eur J Med Chem, 2020)
pEC50: −log10 of the molar value.

Assays:
[1] = tested on: Respiratory syncytial virus; test: Antiviral activity against GFP-fused wild-type RSV subgroup A Long infected in human HEp-2 cells measured 24 to 72 hrs post infection by fluorescence assay; type: functional, cell-based
Procedure, shortened: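 HEp-2 cells plated, then after 24 h infected with RSV-mGFP using 3-fold serially diluted inocula starting from 3 × 10^4 pfu/well. Compounds came from a 100 mM DMSO stock, diluted as indicated. RFU read at 479/517 nm at 24, 48 and 72 h post-infection, with non-infected cells as background. Mean ± SD of at least three experiments.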

[2] = Cytotoxicity against human HEp-2 cells assessed as reduction in cell viability measured after 48 hrs by MTS assay; type: cell-based
Procedure, shortened: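 HEp-2 cells plated; after 24 h, compound added and cells incubated 48 h. MTS (2 mg/ml) then added for 3 h at 37 °C in 5% CO2 and absorbance read at 490 nm. Untreated control set as 100%.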

[3] = Safety index, ratio of CC50 for human HEp-2 cells to EC50 for GFP-fused wild-type RSV subgroup A long infected in human HEp-2 cells; type: toxicity, cell-based; settings: read-out: Ratio CC50/EC50
Influenza A virus [4] = test: Antiviral activity against Influenza A virus A/WSN/33(H1N1) infected in human HEK293T cells measured after 24 hrs by Gaussia luciferase reporter gene method; type: functional, organism-based; settings: A/WSN/1933(H1N1); for pEC50: HEK-293T
Procedure, shortened: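 HEK293T cells carrying a Gaussia luciferase reporter that is activated by IAV, infected with A/WSN/33 (H1N1) for 1 h at room temperature, then cultured 24 h at 37 °C with serially diluted compound. Supernatant Gluc read with coelenterazine-h (16.7 μM in PBS) as 0.5-s photon counts. Normalized to control set as 100%; ribavirin positive control; three experiments.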

[5] = Cytotoxicity against HEK293T cells assessed as reduction in cell viability measured after 48 hrs by CCK8 assay; type: cell-based, HEK-293T; settings: human
Procedure, shortened: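 293T cells treated for 48 h with six compound concentrations from 12.5 to 200 μM, with DMSO-only cells as control. CCK-8 then added for 1 h at 37 °C and OD read at 450 nm. Mean ± SD of three experiments.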

[6] = Safety index, ratio of CC50 for HEK293T cells to EC50 for antiviral activity against Influenza A virus A/WSN/33(H1N1) infected in human HEK293T cells; type: toxicity, cell-based; settings: read-out: Ratio CC50/EC50
Influenza A virus [7] = test: Antiviral activity against Influenza A virus A/WSN/33(H1N1) infected in human HEK293T cells assessed as inhibition of viral replication at 10 uM measured after 24 hrs by Gaussia luciferase reporter gene method relative to control; type: functional; settings: A/WSN/1933(H1N1), HEK-293T
Influenza A virus [8] = test: Antiviral activity against Influenza A virus A/WSN/33(H1N1) infected in MDCK cells measured after 24 hrs by Gaussia luciferase reporter gene method; type: functional, organism-based; settings: A/WSN/1933(H1N1)
Procedure, shortened: (§1)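 MDCK cells infected with IAV A/WSN/33 (H1N1) or H3N2 for 1 h at room temperature, then cultured in fresh DMEM with serially diluted compound for 24 h at 37 °C. Gluc activity in the medium read with coelenterazine-h (16.7 μM in PBS). Normalized to control set as 100%; ribavirin positive control; mean ± SD of three experiments.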

[9] = Antiviral activity against H3N2 infected in MDCK cells measured after 24 hrs by Gaussia luciferase reporter gene method; type: functional, cell-based, H3N2 subtype; settings: Influenza A virus; procedure, shortened: as §1
[10] = tested on: Respiratory syncytial virus; test: Antiviral activity against GFP-fused wild-type RSV subgroup A Long infected in human HEp-2 cells assessed as relative fluorescence intensity at 20 uM pretreated for 1 hr followed by viral infection measured 24 to 72 hrs post infection by fluorescence assay; type: functional, Respiratory syncytial virus type A; settings: time 24-73 hrs
Procedure, shortened: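 HEp-2 cells exposed to compound at 20 μM 1 h before RSV-mGFP infection (−1 h). GFP fluorescence read at 479/517 nm at 24, 48 and 72 h post-infection. Signal normalized to the DMSO control, set as 1; ribavirin was the positive control. Mean ± SD, three independent experiments.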

Influenza A virus [11] = test: Antiviral activity against Influenza A virus A/WSN/33(H1N1) infected in HEK293T cells assessed as relative fluorescence intensity at 20 uM pretreated for 2 hrs followed by viral infection and measured after 24 hrs by Gaussia luciferase reporter gene method; type: functional, A/WSN/1933(H1N1); settings: time 26 hrs
Procedure, shortened: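 Time-of-addition assay: compound at 20 μM added before infection or at infection (0 h) in HEK293T-Gluc cells infected with A/WSN/33 (H1N1). Supernatant Gaussia luciferase measured after 24 h with coelenterazine-h. Values normalized to the DMSO control, set as 100%; ribavirin positive control. Mean ± SD, three independent experiments.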

Row | SMILES | pEC50 [1] | CC50 at 48 h [2] [µM] | selectivity ratio [3] | pEC50 (Influenza A virus [4]) | CC50 at 48 h [5] [µM] | selectivity ratio [6] | Activity [1] | inhibition at 10 µM (Influenza A virus [7]) [%] | pEC50 (Influenza A virus [8]) | pEC50 [9] | RFU [10] | RFU (Influenza A virus [11]) | Activity (Influenza A virus [4])
1 | COc1ccc2[nH]cc(SCC(=O)Nc3ccc(Cl)c(Cl)c3)c2c1 | 4.78 | 46.4 | 2.79 | 4.81 | 61.8 | 4.19 |  |  |  |  |  |  | 
2 | CCOc1ccccc1NC(=O)CSc1c[nH]c2cccc(OC)c12 | 4.91 | 220 | 17.9 | 4.95 | > 100 | > 8.8 |  |  |  |  |  |  | 
3 | Cn1cc(SCC(=O)Nc2ccc(Cl)cc2Cl)c2ccccc21 | < 3.89 | > 1000 |  | 4.92 | > 100 | > 8.38 |  |  |  |  |  |  | 
4 | O=C(CSc1c[nH]c2ncccc12)Nc1ccc(Cl)c(Cl)c1 | < 3.89 | > 256 |  | 4.50 | > 100 | > 3.1 |  |  |  |  |  |  | 
5 | Cn1cc(SCC(=O)Nc2cccc(Cl)c2)c2ccccc21 | 4.62 | 18.9 | 0.79 | 5.00 | > 100 | > 10 |  |  |  |  |  |  | 
6 | Cn1cc(S(=O)(=O)CC(=O)Nc2ccc(Cl)cc2Cl)c2ccccc21 | < 3.89 | > 1000 |  | 4.47 | > 100 | > 2.97 |  |  |  |  |  |  | 
7 | O=C(CSc1c[nH]c2cccc(Cl)c12)Nc1ccc(Cl)c(Cl)c1 | 4.60 | 27.7 | 1.09 | 5.24 | 34.7 | 5.95 |  |  |  |  |  |  | 
8 | Cn1cc(S(=O)(=O)CC(=O)Nc2cccc(Cl)c2Cl)c2ccccc21 | 4.70 | 275 | 13.8 | 4.44 | > 100 | > 2.75 |  |  |  |  |  |  | 
9 | COc1ccc2c(SCC(=O)Nc3ccc(Cl)c(Cl)c3)c[nH]c2c1 | 5.24 | 42.7 | 7.16 | 4.80 | 78.4 | 5 | Dose-dependent effect |  |  |  |  |  | 
10 | Cn1cc([S+]([O-])CC(=O)Nc2ccccc2Cl)c2ccccc21 (stereo unspecified) | 4.91 | 97.4 | 7.89 | 4.53 | > 100 | > 3.36 |  |  |  |  |  |  | 
11 | CCOc1ccccc1NC(=O)CSc1c[nH]c2ncccc12 | < 3.89 | > 1000 |  | 4.50 | > 100 | > 3.21 |  |  |  |  |  |  | 
12 | O=C(CSc1c[nH]c2ccc(Cl)cc12)Nc1ccc(Cl)c(Cl)c1 | 5.00 | 35.2 | 3.54 | 5.12 | 42.7 | 5.53 |  |  |  |  |  |  | 
13 | Cn1cc(SCC(=O)Nc2ccc(Cl)c(Cl)c2)c2ccccc21 | 4.90 | 30.5 | 2.45 | 6.19 | > 100 | > 156 |  | > 85 |  |  |  |  | 
14 | CCOc1ccccc1NC(=O)CSc1c[nH]c2c(Cl)cccc12 | 5.35 | 262 | 58.8 | 5.76 | > 100 | > 57.5 |  |  | 5.36 | 5.74 |  |  | 
15 | CCOc1ccccc1NC(=O)CSc1c[nH]c2ccc(Cl)cc12 | 4.74 | 204 | 11.3 | 5.38 | 37.6 | 8.97 |  |  |  |  |  |  | 
16 | CCOc1ccccc1NC(=O)CSc1c[nH]c2cc(OC)ccc12 | 4.64 | 35.2 | 1.53 | 5.35 | 88.2 | 15.4 |  |  |  |  |  |  | 

Row | SMILES | pEC50 [1] | CC50 at 48 h [2] [µM] | selectivity ratio [3] | pEC50 (Influenza A virus [4]) | CC50 at 48 h [5] [µM] | selectivity ratio [6] | Activity [1] | inhibition at 10 µM (Influenza A virus [7]) [%] | pEC50 (Influenza A virus [8]) | pEC50 [9] | RFU [10] | RFU (Influenza A virus [11]) | Activity (Influenza A virus [4])
17 | Cn1cc(SCC(=O)Nc2ccc(Cl)cc2)c2ccccc21 | < 3.89 | 31.4 |  | 5.01 | > 100 | > 10.2 |  |  |  |  |  |  | 
18 | NC(=O)c1ncn([C@@H]2O[C@H](CO)[C@@H](O)[C@H]2O)n1 [RIBAVIRIN] | 4.80 | 274 | 17.3 | 4.60 | > 100 | > 3.99 |  |  | 4.80 | 4.69 | 0.04 | 0.67 | 
19 | Cn1cc(SCC(=O)Nc2c(Cl)cccc2Cl)c2ccccc21 | 4.76 | 23.7 | 1.37 | 5.46 | > 100 | > 28.6 |  | > 85 | 5.76 | 5.82 |  |  | Dose-dependent effect
20 | Cn1cc([S+]([O-])CC(=O)Nc2cccc(Cl)c2)c2ccccc21 (stereo unspecified) | < 3.89 | > 1000 |  | 4.41 | > 100 | > 2.55 |  |  |  |  |  |  | 
21 | COc1cccc2c(SCC(=O)Nc3ccc(Cl)c(Cl)c3)c[nH]c12 | 4.76 | 39.5 | 2.28 | 4.86 | > 100 | > 7.21 |  |  |  |  |  |  | 
22 | CCOc1ccccc1NC(=O)CSc1c[nH]c2cccc(Cl)c12 | 5.61 | 7.15 | 2.92 | 6.24 | 25.2 | > 41 | Dose-dependent effect |  | 5.57 | 5.63 |  |  | Dose-dependent effect
23 | CCOc1ccccc1NC(=O)CSc1c[nH]c2c(OC)cccc12 | 6.37 | 0.61 | 1.42 | 4.91 | > 100 | > 8.24 | Dose-dependent effect |  |  |  |  |  | 
24 | Cn1cc(SCC(=O)Nc2ccccc2Cl)c2ccccc21 | < 3.89 | > 1000 |  | 4.55 | > 100 | > 3.59 |  |  |  |  |  |  | 
25 | O=C(CSc1c[nH]c2c(Cl)cccc12)Nc1ccc(Cl)c(Cl)c1 | 4.74 | 32.8 | 1.81 | 4.98 | 49.1 | 4.69 |  |  |  |  |  |  | 
26 | Cn1cc(SCC(=O)Nc2cc(Cl)ccc2Cl)c2ccccc21 | < 3.89 | 76.9 |  | 4.80 | > 100 | > 6.38 |  |  |  |  |  |  | 
27 | COc1cccc2[nH]cc(SCC(=O)Nc3ccc(Cl)c(Cl)c3)c12 | < 3.89 | > 256 |  | 4.82 | > 100 | > 6.61 |  |  |  |  |  |  | 
28 | Cn1cc(SCC(=O)Nc2cccc(Cl)c2Cl)c2ccccc21 | < 3.89 | > 1000 |  | 4.86 | > 100 | > 7.26 |  |  |  |  |  |  | 
29 | O=C(CSc1c[nH]c2cc(Cl)ccc12)Nc1ccc(Cl)c(Cl)c1 | 4.86 | 27.8 | 1.99 | 5.13 | 67.8 | 9.16 |  |  |  |  |  |  | 
30 | Cn1cc([S+]([O-])CC(=O)Nc2ccc(Cl)cc2)c2ccccc21 (stereo unspecified) | < 3.89 | 61.9 |  | 5.00 | > 100 | > 10 |  |  |  |  |  |  | 
31 | Cn1cc(S(=O)(=O)CC(=O)Nc2cc(Cl)ccc2Cl)c2ccccc21 | < 3.89 | > 1000 |  | 4.74 | > 100 | > 6.72 |  |  |  |  |  |  | 
